Laboratory results reported in paper PMC3949138 (Journal of veterinary pharmacology and therapeutics, 2013).
Where “and” joins values, the source holds several entries; their conditions need not be identical. Identical values can stand only once. Like-named read-outs stand apart in the source and are kept apart here.

Tests used:
[1] = Serum pharmacokinetics of SAHA in cats after IV and PO administration; format: in vivo
Outline: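 Six adult SPF cats (3 female, 3 male, 10–18 months) in a randomized crossover with 1-week washout: 2 mg/kg IV (20 mg/mL in DMSO) or 250 mg/m2 PO in gelatin capsules. Serum without anticoagulant at set times up to 1440 min, stored at −70 °C. d5-SAHA internal standard at 1000 ng/mL final; acetonitrile extraction; C18 UPLC, positive-ion ESI MS/MS; LOQ 2.26 ng/mL; non-compartmental parameters.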

cats = assay: Tolerability monitoring in cats; format: in vivo
Outline: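 Six cats dosed in the crossover (2 mg/kg IV in DMSO; 250 mg/m2 PO capsules) had physical examinations. CBC (14 parameters) and serum biochemistry (16 values) were taken 1 week before, 24 h after and 1 week after each dose. Daily food intake was recorded for 1 week before and after each dosage; days compared by […].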

[2] = system: acetylated histone (H3K9,14); format: in vivo, cats
[3] = ref Sandhu et al., 2007, cited from earlier work
[4] = ref Kelly et al., 2005, cited from earlier work
dogs = settings: dog, in vivo; cited from earlier work
[5] = cats n=6, 250 mg/m2 PO, mean ± SD
[6] = after IV administration of the SAHA/DMSO mixture

O=C(CCCCCCC(=O)Nc1ccccc1)NO [SAHA, Suberoylanilidehydroxamic acid]
Cmax ([1]; both, cat, serum, po, 250 mg/m2): ~160 nM | AUC ([1]; both, serum, iv, 2 mg/kg): 150 ± 40 ng·h/mL | AUC(0-inf) ([1]; both, serum, iv, 2 mg/kg): 150 ± 50 ng·h/mL | clearance ([1]; both, serum, iv, 2 mg/kg): 233 mL/min/kg | half-life ([1]; both, serum, iv, 2 mg/kg): 9 min | half-life ([1]; both, serum, po, 2 mg/kg): 120 ± 60 min | AUC ([1]; both, serum, po, 250 mg/m2): 0.266 µM·h and 70 ng·h/mL | AUC(0-inf) ([1]; both, serum, po, 250 mg/m2): 80 ± 20 ng·h/mL | Cmax ([1]; both, serum, po, 250 mg/m2): 160 nM | bioavailability ([1]; both, serum, po, 250 mg/m2): 8 ± 4% | Cmax ([1]; cat, serum, po, 60 mg/kg): 50.1 ng/mL | T1/2λz (elimination half-life) ([1]; cats n=6, 2 mg/kg IV in DMSO, serum, mean ± SD): 9 ± 1.8 min | Percent Extrapolated (of AUC) ([1]; cats n=6, 2 mg/kg IV, mean ± SD): 0.6 ± 0.2% | Cmaxobs (observed maximum serum concentration) [1, 5]: 41.7 ng/mL and 40 ± 10 ng/mL | Percent Extrapolated (of AUC) [1, 5]: 17 ± 7% | Tmaxobs (time to observed maximal serum concentration) [1, 5]: 36 ± 18 min | overall tolerability (cats; 2 mg/kg IV and 250 mg/m2 PO, domestic cats): well tolerated | change in daily food intake following drug administration (cats; 1 week before and 1 week after each dosage (IV and PO)): No significant change | duration of moderate bleeding from venipuncture sites (cats; [6]): up to 5 minutes | moderate bleeding from venipuncture sites (cats affected) (cats; [6]): 2/6 | open-mouth breathing (cats affected) (cats; immediately following 2 mg/kg IV injection in DMSO): 2/6 | acetylated histone protein in blood leukocytes (acetyl H3/total H3) ([2]; 4 cats, 2 mg/kg IV and 250 mg/m2 PO): An increase in acetylated histone protein was detected | time for acetylated histone protein to return to baseline ([2]; 4 cats, after IV and PO administration): approximately 2 hours | histone acetylation in peripheral blood mononuclear cells ([2]; single cat #11-245, 60 mg/kg PO, 0, 60, 120, 1440 min): demonstrated a pharmacodynamic effect which roughly correlated with pharmacokinetics | oral bioavailability ([3]; dog): 1.8% | terminal elimination half-life ([3]; dogs, 2 mg/kg IV): 12 min | AUC0-τ ([3]; dogs, 20 mg/kg oral): 0.42 µM·h | Cmax ([3]; read-out: average Cmax, dogs, 20 mg/kg oral): 260 nM | half-life following IV administration ([4]; humans, IV, 2003, Kelly et al.): 21 to 58 min | bioavailability ([4]; patients with advanced cancer, estimated): 43% | no observed adverse effects level (NOAEL) (dogs): 60 mg/kg
